{
  "source": "ChEMBL document CHEMBL1208778",
  "about": "“Synthesis and anti-cancer activity of chalcone linked imidazolones” (2010)",
  "key": {"[1]": {"system": "MCF7", "assay": "Cell cycle arrest in human MCF7 cells assessed as accumulation at G0 phase at 10 uM after 24 hrs by FACS analysis", "format": "functional", "how_it_was_run": "(§1)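 MCF-7 breast carcinoma cells were exposed to 10 µM test compound for 24 h, with DMSO as the vehicle control. Cell-cycle distribution was read by FACS as the percentage of cells in G0, G1, S and G2/M.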"}, "[2]": {"system": "MCF7", "assay": "Cell cycle arrest in human MCF7 cells assessed as accumulation at G1 phase at 10 uM after 24 hrs by FACS analysis", "format": "functional", "how_it_was_run": "as §1"}, "[3]": {"system": "MCF7", "assay": "Cell cycle arrest in human MCF7 cells assessed as accumulation at S phase at 10 uM after 24 hrs by FACS analysis", "format": "functional", "how_it_was_run": "as §1"}, "[4]": {"system": "MCF7", "assay": "Cell cycle arrest in human MCF7 cells assessed as accumulation at G2/M phase at 10 uM after 24 hrs by FACS analysis", "format": "functional", "how_it_was_run": "as §1"}, "[5]": {"system": "MCF7", "assay": "Cell cycle arrest in human MCF7 cells assessed as accumulation at G0 phase at 30 uM after 24 hrs by FACS analysis", "format": "functional", "how_it_was_run": "(§2)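 MCF-7 cells were treated at 30 µM for 24 h alongside a DMSO control. Fractions in G0, G1, S and G2/M phases were measured by FACS, and values are means of three experiments.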"}, "[6]": {"system": "MCF7", "assay": "Cell cycle arrest in human MCF7 cells assessed as accumulation at G1 phase at 30 uM after 24 hrs by FACS analysis", "format": "functional", "how_it_was_run": "as §2"}, "[7]": {"system": "MCF7", "assay": "Cell cycle arrest in human MCF7 cells assessed as accumulation at S phase at 30 uM after 24 hrs by FACS analysis", "format": "functional", "how_it_was_run": "as §2"}, "[8]": {"system": "MCF7", "assay": "Cell cycle arrest in human MCF7 cells assessed as accumulation at G2/M phase at 30 uM after 24 hrs by FACS analysis", "format": "functional", "how_it_was_run": "as §2"}, "[9]": {"system": "MCF7", "assay": "Induction of apoptosis in human MCF7 cells assessed as decrease in procaspase 7 level at 30 uM after 24 hrs by Western blot analysis", "format": "functional, cell-based", "how_it_was_run": "(§3)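 MCF-7 breast carcinoma cells were exposed to 30 µM compound for 24 h, with CA-4 as positive control. Cell lysates were then immunoblotted with antibodies to procaspase-7 and cleavage-specific PARP, using β-actin as loading control.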"}, "[10]": {"system": "MCF7", "assay": "Induction of apoptosis in human MCF7 cells assessed as […] in PARP cleavage at 30 uM after 24 hrs by Western blot analysis", "format": "functional, cell-based", "how_it_was_run": "as §3"}},
  "note": "Active and inactive are the calls of the source. The rule behind the calls is not given here.",
  "data": [
    {"smiles": "COc1ccc(/C=C\\c2cc(OC)c(OC)c(OC)c2)cc1O", "note": "[COMBRETASTATIN A4]", "values": [
      {"measurement": "Activity", "setting": "[1]", "result": 9.45, "unit": "%"},
      {"measurement": "Activity", "setting": "[2]", "result": 11.79, "unit": "%"},
      {"measurement": "Activity", "setting": "[3]", "result": 9.96, "unit": "%"},
      {"measurement": "Activity", "setting": "[4]", "result": 68.8, "unit": "%"},
      {"measurement": "Activity", "setting": "[5]", "result": 11.64, "unit": "%"},
      {"measurement": "Activity", "setting": "[6]", "result": 25.04, "unit": "%"},
      {"measurement": "Activity", "setting": "[7]", "result": 39.63, "unit": "%"},
      {"measurement": "Activity", "setting": "[8]", "result": 23.69, "unit": "%"},
      {"measurement": "Activity", "setting": "[9]", "result": "inactive"},
      {"measurement": "Activity", "setting": "[10]", "result": "inactive"}
    ]}
  ]
}
